Data on 44 compounds can be found in ChEMBL document CHEMBL4406847, “Tryptoline-based benzothiazoles re-sensitize MRSA to β-lactam antibiotics” (Bioorg Med Chem, 2019).

The structures appear in SMILES notation. ≈ marks a conversion by molar mass, not a printed value.

The test system of data set [1] is Staphylococcus aureus. Kind of data set: Potentiation of cefazolin induced antibacterial activity against methicillin resistant Staphylococcus aureus ATCC BAA-44 assessed as minimum resensitizing concentration after 18 hrs by broth microdilution method. The note with it: ATCC BAA-44, 18 h, read-out: MEC. The data set is classed as functional. In short, it runs like this: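 Compound titrated in the presence of cefazolin at its CLSI breakpoint (8 μg/mL); MRC is the compound concentration at which no overnight growth occurs, in μg/mL; confirmed in triplicate.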

Data set [2] deals with Staphylococcus aureus. Kind of data set: Antibacterial activity against methicillin resistant Staphylococcus aureus ATCC BAA-44 after 18 hrs by broth microdilution method. The format is functional. Conditions: ATCC BAA-44, 18 h. In short, it runs like this: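 Compound alone, MIC by standard CLSI broth microdilution; lowest concentration with no growth, reported in μg/mL; confirmed in triplicate.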
(In broth dilution the organism is exposed to a series of concentrations in liquid medium.)

The next data set deals with HeLa. Kind of data set: Cytotoxicity against human HeLa cells assessed as cell growth inhibition measured after 24 hrs by Celltiter Glo luminescent assay. The data set is classed as cell-based. The note with it: hela, 24 h. (Cellular ATP, detected with luciferase, serves as a proxy for viable cell number.)
In data set [3] the test system is Staphylococcus aureus. Put plainly: Ratio of MIC for antibacterial activity against methicillin resistant Staphylococcus aureus ATCC BAA-44 to MEC for potentiation of cefazolin induced antibacterial activity against methicillin resistant Staphylococcus aureus ATCC BAA-44. The data set is classed as functional. The procedure, abridged:
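Compound MIC alone (CLSI broth microdilution) divided by its MRC with cefazolin at the 8 μg/mL breakpoint, both against MRSA BAA-44; each confirmed in triplicate.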

For the compound `FC(F)(F)c1ccc2nc(N3CCc4c([nH]c5ccc(Cl)cc45)C3)sc2c1`, the minimal effective concentration with Staphylococcus aureus [1] came out at 0.5 µg/mL. The MIC in the data set on Staphylococcus aureus [2] is over 64 µg/mL. The GI50 with HeLa was determined as 4.6 µg/mL (≈ 11.3 µM).
On to `Cc1ccc2nc(N3CCc4c([nH]c5ccc(Cl)cc45)C3)sc2c1`, for which the Ratio in the data set with Staphylococcus aureus [3] stood at 0. Also, the minimal effective concentration in the data set on Staphylococcus aureus [1] is over 64 µg/mL.
As for `N=CNCC1CN(c2nc3ccc(Cl)cc3s2)Cc2[nH]c3ccc(Cl)cc3c21` (racemic), the minimal effective concentration in the data set with Staphylococcus aureus [1] came to 2 µg/mL. This compound also yielded an MIC against Staphylococcus aureus [2] of 4 µg/mL (≈ 9.29 µM). Moreover, in the data set with HeLa, the GI50 came out at 3.8 µg/mL (≈ 8.83 µM).
With `NCCOc1cc(Cl)c2nc(N3CCc4c([nH]c5ccc(Cl)cc45)C3)sc2c1`, in the data set with Staphylococcus aureus [1], the minimal effective concentration was found to be 4 µg/mL. In the data set with Staphylococcus aureus [2], the MIC is 8 µg/mL (≈ 18.5 µM).
As to `CN(C)CC1CN(c2nc3ccc(Cl)cc3s2)Cc2[nH]c3ccc(Cl)cc3c21` (racemic), the minimal effective concentration in the data set on Staphylococcus aureus [1] came to 1 µg/mL. The same compound had an MIC in the data set on Staphylococcus aureus [2] of 2 µg/mL (≈ 4.64 µM). In addition, in the data set with HeLa, the GI50 was 5.2 µg/mL (≈ 12.1 µM).
On to `Clc1ccc2sc(N3CCc4c([nH]c5ccc(Cl)cc45)C3)nc2c1`, for which the Ratio in the data set on Staphylococcus aureus [3] was 0. The minimal effective concentration in the data set with Staphylococcus aureus [1] was over 64 µg/mL.
Turning to `Clc1ccc2[nH]c3c(c2c1)CCN(c1nc2c(Cl)cc(Br)cc2s1)C3`, the minimal effective concentration in the data set on Staphylococcus aureus [1] amounted to 8 µg/mL. Besides, the MIC against Staphylococcus aureus [2] is over 32 µg/mL. Moreover, the GI50 in the data set on HeLa is 22 µg/mL (≈ 48.5 µM).
`Clc1ccc2[nH]c3c(c2c1)CCN(c1nc2c(Cl)c(Cl)c(Cl)cc2s1)C3`: the minimal effective concentration in the data set with Staphylococcus aureus [1] stood at 1 µg/mL. Besides, in the data set with Staphylococcus aureus [2], the minimal inhibitory concentration (MIC) was found to be 2 µg/mL (≈ 4.51 µM). In addition, the GI50 in the data set on HeLa stood at 11.7 µg/mL (≈ 26.4 µM).
As for `Clc1ccc2[nH]c3c(c2c1)CCN(c1nc2ccccc2s1)C3`, in the data set with Staphylococcus aureus [3], the Ratio is on record as 0. Further, in the data set on Staphylococcus aureus [1], the minimal effective concentration was over 64 µg/mL.
`NCCNCC1CN(c2nc3ccc(Cl)cc3s2)Cc2[nH]c3ccc(Cl)cc3c21` (racemic): in the data set on Staphylococcus aureus [1], the minimal effective concentration is 2 µg/mL. Also, the GI50 in the data set on HeLa amounted to 2.4 µg/mL (≈ 5.38 µM).
Consider `CCOC(=O)C1c2[nH]c3ccc(Cl)cc3c2CCN1c1nc2ccc(Cl)cc2s1` (stereo not drawn), for which the minimal effective concentration in the data set with Staphylococcus aureus [1] was over 64 µg/mL.
On the same count and under the same terms, the result for `COc1ccc2[nH]c3c(c2c1)CCN(c1nc2ccc(Cl)cc2s1)C3` reads over 64 µg/mL.
For `Cn1c(N2CCc3c([nH]c4ccc(Cl)cc34)C2)nc2ccc(C(F)(F)F)cc21`, the minimal effective concentration in the data set on Staphylococcus aureus [1] was over 64 µg/mL.
As to `Clc1ccc2nc(N3CCc4c([nH]c5ccc(Cl)cc45)C3)oc2c1`, the Ratio in the data set with Staphylococcus aureus [3] is reported as 0. Besides, the minimal effective concentration in the data set on Staphylococcus aureus [1] is over 64 µg/mL.
For the compound `Clc1ccc2[nH]c3c(c2c1)CCN(c1nc2ccc(Br)cc2s1)C3`, the minimal effective concentration with Staphylococcus aureus [1] came out at 2 µg/mL. In the data set on Staphylococcus aureus [2], this compound registered an MIC of over 64 µg/mL. Also, the GI50 in the data set with HeLa was 5.1 µg/mL (≈ 12.2 µM).
As to `Clc1ccc2nc(N3CCc4c([nH]c5cccc(Cl)c45)C3)sc2c1`, the minimal effective concentration in the data set on Staphylococcus aureus [1] worked out at 16 µg/mL. Besides, the MIC against Staphylococcus aureus [2] is over 16 µg/mL.
With `Clc1ccc2nc(N3CCc4c([nH]c5c(Cl)cccc45)C3)sc2c1`, in the data set on Staphylococcus aureus [1], the minimal effective concentration is 16 µg/mL. For the same compound, the MIC in the data set with Staphylococcus aureus [2] was over 16 µg/mL.
For the compound `Cn1c(N2CCc3c([nH]c4ccc(Cl)cc34)C2)nc2ccccc21`, the minimal effective concentration in the data set on Staphylococcus aureus [1] was over 64 µg/mL.
Same read-out and setting: the result for `Clc1ccc2c3c([nH]c2c1)CN(c1nc2ccc(Cl)cc2s1)CC3` reads over 64 µg/mL.
Turning to `Clc1cc(Cl)c2nc(N3CCc4c([nH]c5ccc(Cl)cc45)C3)sc2c1`, the minimal effective concentration in the data set on Staphylococcus aureus [1] was determined as 1 µg/mL. The MIC against Staphylococcus aureus [2] was determined as 2 µg/mL (≈ 4.89 µM). Besides, the GI50 in the data set with HeLa stood at 16.1 µg/mL (≈ 39.4 µM).
In the case of `Clc1ccc2[nH]c3c(c2c1)CCN(c1nc2ncccc2s1)C3`, the minimal effective concentration with Staphylococcus aureus [1] is over 64 µg/mL.
Take `Cn1c(N2CCc3c([nH]c4ccc(Cl)cc34)C2)nc2ccc(Cl)cc21`: in the data set with Staphylococcus aureus [1], the minimal effective concentration was over 64 µg/mL.
As to `FC(F)(F)c1cc(Br)cc2sc(N3CCc4c([nH]c5ccc(Cl)cc45)C3)nc12`, in the data set on Staphylococcus aureus [1], the minimal effective concentration stood at 0.5 µg/mL. In the data set with Staphylococcus aureus [2], this compound came in with an MIC of 4 µg/mL (≈ 8.22 µM). The GI50 in the data set on HeLa is 5.9 µg/mL (≈ 12.1 µM).
Regarding `Clc1ccc2[nH]c3c(c2c1)CCN(c1nc2ccccc2o1)C3`, the Ratio in the data set with Staphylococcus aureus [3] was 0. Besides, the minimal effective concentration in the data set with Staphylococcus aureus [1] was over 64 µg/mL.
Take `Fc1ccc2[nH]c3c(c2c1)CCN(c1nc2ccc(Cl)cc2s1)C3`: the minimal effective concentration with Staphylococcus aureus [1] was over 64 µg/mL.
Still for that read-out and setting: the result for `CCn1c2c(c3cc(Cl)ccc31)CCN(c1nc3ccc(Cl)cc3s1)C2` reads over 64 µg/mL.
Consider `Clc1ccc2nc(N3CCc4c([nH]c5ccc(Br)cc45)C3)sc2c1`, for which, in the data set on Staphylococcus aureus [1], the minimal effective concentration was 1 µg/mL. Moreover, the minimal inhibitory concentration (MIC) against Staphylococcus aureus [2] was 4 µg/mL (≈ 9.55 µM).
In the case of `Nc1ccc2nc(N3CCc4c([nH]c5ccc(Cl)cc45)C3)sc2c1`, the minimal effective concentration with Staphylococcus aureus [1] is over 64 µg/mL.
Still for that read-out and setting: the result for `CCOC(=O)c1ccc2nc(N3CCc4c([nH]c5ccc(Cl)cc45)C3)sc2c1` reads over 64 µg/mL.
Consider `NCC1CN(c2nc3ccc(Cl)cc3s2)Cc2[nH]c3ccc(Cl)cc3c21` (racemic), for which, in the data set on Staphylococcus aureus [1], the minimal effective concentration worked out at 1 µg/mL. Also, the GI50 in the data set on HeLa turned out to be 1.5 µg/mL (≈ 3.72 µM).
`Cl.Nc1cc(C(F)(F)F)c2nc(N3CCc4c([nH]c5ccc(Cl)cc45)C3)sc2c1`: in the data set with Staphylococcus aureus [1], the minimal effective concentration was 2 µg/mL. For the same compound, in the data set on Staphylococcus aureus [2], it took 16 µg/mL to inhibit growth (MIC). Moreover, in the data set on HeLa, the GI50 was 32 µg/mL.
The matching figures for `C[N+](C)(C)CC1CN(c2nc3ccc(Cl)cc3s2)Cc2[nH]c3ccc(Cl)cc3c21.[I-]` (racemic): 4 µg/mL, 8 µg/mL and 18 µg/mL.
On to `COc1cc(Cl)c2nc(N3CCc4c([nH]c5ccc(Cl)cc45)C3)sc2c1`, for which the minimal effective concentration in the data set on Staphylococcus aureus [1] was over 32 µg/mL.
On to `Oc1cc(Cl)c2nc(N3CCc4c([nH]c5ccc(Cl)cc45)C3)sc2c1`, for which the minimal effective concentration in the data set with Staphylococcus aureus [1] turned out to be 8 µg/mL. For the same compound, in the data set with Staphylococcus aureus [2], the MIC was over 32 µg/mL. Also, in the data set on HeLa, the GI50 came out at 5.5 µg/mL (≈ 14.1 µM).
Consider `Cl.NCCSCC1CN(c2nc3ccc(Cl)cc3s2)Cc2[nH]c3ccc(Cl)cc3c21` (racemic), for which, in the data set with Staphylococcus aureus [1], the minimal effective concentration was 1 µg/mL. In the data set on HeLa, the GI50 came out at 3.8 µg/mL.
Take `CN(C)C(=O)C1CN(c2nc3ccc(Cl)cc3s2)Cc2[nH]c3ccc(Cl)cc3c21` (racemic): the Ratio in the data set on Staphylococcus aureus [3] is 0. The minimal effective concentration with Staphylococcus aureus [1] is over 32 µg/mL.
For the compound `Cl.NCC(=O)Nc1cc(Cl)c2nc(N3CCc4c([nH]c5ccc(Cl)cc45)C3)sc2c1`, the minimal effective concentration with Staphylococcus aureus [1] turned out to be 2 µg/mL. Also, the GI50 in the data set with HeLa was determined as 14.8 µg/mL.
As to `FC(F)(F)c1ccc2nc(N3CCc4c([nH]c5ccc(Cl)cc45)C3)oc2c1`, the Ratio in the data set on Staphylococcus aureus [3] was found to be 0. Moreover, the minimal effective concentration in the data set on Staphylococcus aureus [1] was over 64 µg/mL.
Consider `FC(F)(F)c1cnc2nc(N3CCc4c([nH]c5ccc(Cl)cc45)C3)sc2c1`, for which, in the data set with Staphylococcus aureus [1], the minimal effective concentration is over 64 µg/mL.
As to `OCC1CN(c2nc3ccc(Cl)cc3s2)Cc2[nH]c3ccc(Cl)cc3c21` (racemic), the minimal effective concentration in the data set with Staphylococcus aureus [1] worked out at 2 µg/mL. In addition, in the data set on HeLa, the 50% growth inhibitory concentration (GI50) is 10.8 µg/mL (≈ 26.7 µM).
Regarding `Cl.NCCNc1cc(C(F)(F)F)c2nc(N3CCc4c([nH]c5ccc(Cl)cc45)C3)sc2c1`, in the data set with Staphylococcus aureus [1], the minimal effective concentration stood at 1 µg/mL. Moreover, in the data set on HeLa, the GI50 was 7.4 µg/mL.
Regarding `COCOCC1CN(c2nc3ccc(Cl)cc3s2)Cc2[nH]c3ccc(Cl)cc3c21` (racemic), the minimal effective concentration in the data set on Staphylococcus aureus [1] is 2 µg/mL. For the same compound, the GI50 in the data set with HeLa amounted to 7 µg/mL (≈ 15.6 µM).
`CNc1cc(C(F)(F)F)c2nc(N3CCc4c([nH]c5ccc(Cl)cc45)C3)sc2c1`: in the data set with Staphylococcus aureus [1], the minimal effective concentration was determined as 2 µg/mL. Besides, the MIC in the data set with Staphylococcus aureus [2] was over 32 µg/mL. The concentration for 50% growth inhibition (GI50) in the data set with HeLa worked out at 15.4 µg/mL (≈ 35.2 µM).
Consider `Clc1ccc2[nH]c3c(c2c1)CCN(c1nc2cccc(Cl)c2s1)C3`, for which, in the data set on Staphylococcus aureus [1], the minimal effective concentration was determined as 1 µg/mL. The same compound registered an MIC against Staphylococcus aureus [2] of 4 µg/mL (≈ 10.7 µM). The GI50 in the data set with HeLa amounted to 6.7 µg/mL (≈ 17.9 µM).

For orientation: MIC means the lowest concentration that inhibits growth of the organism. Low values mean greater potency, high ones weaker potency. A word on the GI50: it is the concentration giving 50% growth inhibition.
